In the library only some 1.5% were active in any assay of this set; here they are far more common.
T cell modulator = modulates CD8 T cell binding to vesicles. 2C CD8+ T cell-vesicle binding, flow cytometry; active compounds read low. response (vesicle binding), % at 7 µM. 330,000 tested, 0.068% active. AID 2052;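 active = response, share of CD8 T cells binding vesicles, and their 90th percentile fluorescence all below set limits, cut at about 80% in these data, passing the limit was not always enough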;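 note: values below 100% mean blocked vesicle binding to the CD8+ T cells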
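Incubation: binding step 1.5 h, 37 °C, antibody labelling 20 min, ice; system: murine 2C transgenic CD8+ T lymphocytes; technique: cytometric PE anti-B7-1 and Alexa647 anti-CD8 signals after 1% paraformaldehyde fixation; also added: QL9-charged Drosophila Ld/ICAM-1/B7-1 vesicles; control set: naked versus QL9-loaded vesicles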
LANA-H2A inh = blocks KSHV LANA binding to histone H2A/H2B; Q9QR71; cell-free LANA-H2A/H2B peptide, fluorescence polarization; inhibition, % (concentration not given with the values); 320,000 tested, 0.6% active; AID 2629; in the data active = inhibition mostly above about 10%, no sharp cut-off; inactive = mostly below about 6.7%
DSG3 Ab inh = inhibitors of pemphigus antibody binding to human desmoglein-3; DSG3-coupled beads, scFv-anti-DSG3-GFP binding, flow cytometry; active compounds read low; P32926; AID 588358; 310,000 tested, 0.48% active; binding (percent of control), % at 10 µM;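 active = binding more than 3 SD below its plate's average and above zero; inconclusive = below that plate limit but binding exactly zero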;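 note: hits lower antibody fragment binding to DSG3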
HDAC3 inh = blocks human histone deacetylase 3 | O15379 | recombinant HDAC3, fluorogenic peptide/trypsin coupled, fluorescence | inhibition, % at 8.3 µM | 320,000 tested, 0.15% active; in the data active = inhibition above about 26%, passing the limit was not always enough; inconclusive = no clear call, values can overlap the other calls
Arrestin-AP2 inh = blocks beta-arrestin peptide binding to AP2 adaptin; inhibition, % at 10 µM; FITC-arrestin peptide / GST-AP2 beads, flow cytometry; AP2 beta2 appendage carries R879A mutation; 340,000 tested, 0.31% active; AID 504490;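 active = inhibition above a set limit, near 3 SD of compounds lacking own fluorescence, cut at about 54% in these data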;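 note: plate controls were DMSO wells for no effect and 5 µM unlabelled arrestin peptide for full effect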
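Material – AP2 appendage R879A on GSH beads · Buffer or medium – PBS with 0.05% Tween 20 and 0.1% BSA · Probe or stimulus – fluorescein-tagged arrestin peptide at 50 nM final · Incubation – compound with beads 12 min RT, then probe 1 h RT · Detection – high-throughput flow cytometry of beads, ex 488, em 535 nm · Evaluation – percent response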
Arr AP2 CP1 = blocks beta-arrestin peptide binding to human AP2. 1,300 tested, 2% active. inhibition, % at 10 µM. GST-AP2 beads, FITC arrestin peptide binding, flow cytometry; GST-fused beta2-adaptin appendage, R879A mutant. shares compounds with Arrestin-AP2 inh. AID 504908;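 active = inhibition above a set limit, roughly 3 SD of non-fluorescent compound noise, cut at about 38% in these data; inactive = inhibition at or below that limit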;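 note: loss of bead fluorescence from 50 nM FITC arrestin peptide bound to appendage; 0% = negative control wells and 100% = excess unlabelled arrestin peptide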
Target sequence (P63010 whole entry, looked up, the tested form may be a part, one chain of several): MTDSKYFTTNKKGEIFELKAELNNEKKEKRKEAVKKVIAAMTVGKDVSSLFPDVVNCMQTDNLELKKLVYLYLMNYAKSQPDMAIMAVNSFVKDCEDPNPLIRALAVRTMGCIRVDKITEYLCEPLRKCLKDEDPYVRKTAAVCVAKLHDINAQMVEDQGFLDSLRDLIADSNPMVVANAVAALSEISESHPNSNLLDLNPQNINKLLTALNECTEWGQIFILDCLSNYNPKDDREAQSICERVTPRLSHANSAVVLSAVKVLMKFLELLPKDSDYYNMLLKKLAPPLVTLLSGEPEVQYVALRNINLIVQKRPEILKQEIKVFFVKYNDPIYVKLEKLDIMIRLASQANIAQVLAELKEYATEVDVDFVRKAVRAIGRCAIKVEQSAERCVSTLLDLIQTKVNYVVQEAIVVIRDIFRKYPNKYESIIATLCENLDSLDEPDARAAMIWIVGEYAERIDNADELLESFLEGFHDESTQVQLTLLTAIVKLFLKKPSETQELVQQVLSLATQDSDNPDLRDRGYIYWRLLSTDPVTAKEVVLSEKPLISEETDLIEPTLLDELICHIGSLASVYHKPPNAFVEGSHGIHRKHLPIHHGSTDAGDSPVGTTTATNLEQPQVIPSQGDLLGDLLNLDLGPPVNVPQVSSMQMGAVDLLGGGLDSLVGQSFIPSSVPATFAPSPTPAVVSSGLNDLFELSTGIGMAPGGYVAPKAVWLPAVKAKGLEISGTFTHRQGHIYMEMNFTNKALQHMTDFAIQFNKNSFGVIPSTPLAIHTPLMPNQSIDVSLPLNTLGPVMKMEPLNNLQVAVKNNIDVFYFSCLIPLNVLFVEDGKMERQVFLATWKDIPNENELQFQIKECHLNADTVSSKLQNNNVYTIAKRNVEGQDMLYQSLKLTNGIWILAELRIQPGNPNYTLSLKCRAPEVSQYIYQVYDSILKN
GST-FITC bead = GST-GSH bead binding interference, counter-screen; shares compounds with Arrestin-AP2 inh; GST-fluorescein binding to GSH beads, fluorescence; inhibition, % at 10 µM; 1,300 tested, 2% active; AID 588338;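 active = inhibition above 50%, about 3 SD of the inhibition seen with non-fluorescent compounds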;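 note: fluorescein maleimide labelled GST captured on 4 micron glutathione beads; higher means more loss of bead fluorescence from quenching or blocked binding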
Starred values were filed as active, the others as inactive; i = inactive; ? = inconclusive; nt = no result given.

SMILES | T cell modulator | LANA-H2A inh | DSG3 Ab inh | HDAC3 inh | Arrestin-AP2 inh | Arr AP2 CP1 | GST-FITC bead
CC12CCC(=O)N1C(C(=O)NNC(=O)c1ccc(F)cc1)CS2 (stereo not drawn) | 390.1 | 2.8 | 107.5 | 8.2 | 3.7 | nt | nt
O=C(Nc1ccc(Br)cc1)c1cc([N+](=O)[O-])cc([N+](=O)[O-])c1 | 296.0 | -1.2 | 102.4 | -4.2 | -20.8 | nt | nt
Cc1ccc(CN2C(=O)CCC2C(=O)NCCCN2CCOCC2)cc1 (stereo not drawn) | 521.2 | -0.7 | 101.5 | 5.2 | 91.8* | 5.3 | -1.0
CC(C)(C)S(=O)(=O)/C(C#N)=N/Nc1ccc(Cl)cc1 | 428.2 | -0.7 | 101.2 | 4.2 | 57.0* | -3.7 | -2.1
Cc1cc(NC(=O)COC(=O)C2CSC3(C)CCC(=O)N23)ccc1Br (stereo not drawn) | 169.3 | 0.7 | 97.9 | -6.8 | -7.8 | -8.8 | 4.7
O=C(NCCOc1ccc(Cl)cc1)c1ccco1 | 267.3 | -0.9 | 120.0 | 1.9 | -0.2 | nt | nt
CC1(C)CC(=O)C2=C(C1)Nc1ccccc1NC2c1cccs1 (stereo not drawn) | 240.4 | 1.7 | 119.5 | 2.0 | -0.8 | nt | nt
N#Cc1nc(-c2ccco2)oc1NCc1ccc(F)cc1 | 194.0 | -1.4 | 96.7 | -20.0 | 71.8* | -7.8 | -2.8
CCN1CCN(c2nc(N)c([N+](=O)[O-])c(Nc3ccc(C)c(C)c3)n2)CC1 | 185.8 | 3.1 | 102.0 | 6.6 | 24.3 | nt | nt
O=C(Cn1nc(Cl)nc1Cl)c1ccccc1 | 330.5 | 4.2 | 100.3 | -3.2 | 54.9* | -0.7 | -1.1
CCC(CC)CC1CN2CCc3cc(OC)c(OC)cc3C2CC1(O)CC (stereo not drawn) | nt | nt | 101.7 | nt | nt | nt | nt
N#Cc1c(SCC(=O)Nc2ccccc2)nsc1SCC(=O)Nc1ccccc1 | 208.6 | -2.2 | 66.5* | -3.4 | 108.7* | 7.5 | -1.1
c1coc(CN2CNc3nc4ccccc4n3C2)c1 | 653.5 | -1.9 | 111.8 | 3.5 | 16.9 | nt | nt
CCN(CC)S(=O)(=O)c1ccc(C(C)NCC(=O)Nc2ccccc2C(=O)NC2CC2)cc1 (stereo not drawn) | nt | nt | 98.6 | nt | 37.0 | nt | nt
Cc1cc(NC(=O)c2c(F)cccc2Cl)n(-c2nc3ccccc3[nH]2)n1 | 120.4 | -2.1 | 98.9 | -2.2 | 99.0* | 5.5 | -6.5
COc1ccc(-c2nc(CS(=O)CC(=O)NC3CCCC3)c(C)o2)cc1OC (stereo not drawn) | 981.1 | -8.7 | 101.1 | -2.5 | 32.4 | nt | nt
O=C(Nc1ccccc1[N+](=O)[O-])C1COc2ccccc2O1 (stereo not drawn) | 232.1 | 2.4 | 95.5 | -2.5 | 55.8* | 0.1 | -5.8
COc1cc(OC)cc(C(=O)Nc2cccc(C(C)=O)c2)c1 | 213.2 | 2.2 | 101.3 | 4.3 | 2.8 | nt | nt
COc1cc(Cl)c(C)cc1NC(=O)COC(=O)c1ccc(CN2CCCC2=O)cc1 | 439.8 | 3.5 | 96.1 | 4.7 | 65.2* | -0.8 | 1.3
Cc1cccc(C(=O)Nc2c3c(nn2C(C)(C)C)CS(=O)(=O)C3)c1 | 368.0 | -1.0 | nt | 0.5 | 61.4* | -2.5 | -2.7
Cc1ccc(Cl)cc1NC(=O)COC(=O)c1ccc(CN2CCCC2=O)cc1 | 382.1 | -0.8 | 105.2 | -4.3 | -5.4 | nt | nt
COc1ccc(-n2nc(N)c(C(N)=O)n2)cc1 | 173.2 | -4.4 | 96.2 | -8.5 | 54.6* | 7.7 | 3.5
CC12CCC(=O)N1C(C(=O)OCC(=O)Nc1ccc(Cl)c(Cl)c1)CS2 (stereo not drawn) | 923.5 | -2.6 | 102.2 | ? | -10.4 | 5.5 | -4.9
CCN(CC)C(=O)[C@H]1C[C@H](CC(=O)NC/C=C(\C)CCC=C(C)C)C(=O)N2CCc3c([nH]c4cc(CCC(=O)N(C)C)ccc34)[C@]12C | nt | nt | 100.2 | nt | 36.1 | nt | nt
CN(C)C(CNC(=O)CCNS(=O)(=O)c1ccccc1C(F)(F)F)c1ccccc1 (stereo not drawn) | 526.7 | -1.4 | nt | -5.0 | 58.1* | 10.2 | -4.1
SMILES | T cell modulator | LANA-H2A inh | DSG3 Ab inh | HDAC3 inh | Arrestin-AP2 inh | Arr AP2 CP1 | GST-FITC bead
CCOc1cc(NC(=S)NCCCN2CCOCC2)c(OCC)cc1NC(=O)c1ccc(C)cc1 | 347.0 | -1.5 | 98.7 | 6.4 | 57.7* | -1.7 | -7.3
CCc1ccc(N2CC(C(=O)OCC(=O)NNC(=O)c3ccccc3)CC2=O)cc1 (stereo not drawn) | 135.9 | 2.2 | 94.9 | -15.7 | -3.0 | nt | nt
COc1ccc(NC(=O)Nc2cccc3c2O[C@H](CN(C)C(=O)Nc2ccc4c(c2)OCO4)[C@@H](C)CN([C@H](C)CO)C3=O)cc1 | 320.6 | 6.9 | 109.9 | -0.7 | 2.7 | nt | nt
COCCNC(=S)N1CCN(c2nc(-c3ccc(Cl)cc3)cs2)CC1 | 224.1 | -3.4 | 108.4 | -3.7 | 31.0 | nt | nt
CC(C)(O)C#Cc1ccc(C(=O)N2CCCC(CNS(=O)(=O)c3cccs3)C2)o1 (stereo not drawn) | 463.3 | -1.1 | 100.6 | -4.8 | 60.7* | -9.4 | 3.2
O=C(Nc1cnc2ccccc2c1)C1COc2ccccc2O1 (stereo not drawn) | 403.3 | 0.2 | 98.5 | -4.4 | 69.4* | 3.5 | 2.1
Cc1ccc(S(=O)(=O)NNC(=O)C(=O)NNS(=O)(=O)c2ccc(C)cc2)cc1 | 337.9 | -1.5 | 83.6 | -4.8 | 4.6 | nt | nt
Cc1cc(C)cc(NC(=S)NC(=O)Cc2ccccc2)c1 | 218.3 | -3.0 | 101.3 | 1.8 | 31.9 | nt | nt
CCCCS(=O)CC(CS(=O)CCCC)OC(=O)c1ccccc1 (stereo not drawn) | 186.6 | -4.2 | nt | -4.5 | 3.1 | nt | nt
COc1ccc(NC(=O)CC(C)n2ccnc2)cc1 (stereo not drawn) | 72.8 | -1.0 | 93.2 | -2.7 | 14.7 | nt | nt
CC(C)c1ccccc1NCC(=O)N1CCN(Cc2ccccc2)CC1 | 97.7 | -4.5 | 112.3 | -1.5 | -15.7 | nt | nt
Cc1cc(C)n2nc(N)c(N=Nc3cccc(Cl)c3)c2n1 | 328.8 | 0.9 | 89.5 | 4.5 | 98.7* | 10.4 | 62.4*
CCCCC(=O)Nc1nc2c(OC)cc([N+](=O)[O-])cc2s1 | 337.9 | 1.7 | nt | 6.3 | 54.9* | -11.6 | -10.2
COc1ccc(/C=C2\SC(=S)N(CCCC(=O)Nc3cc(C)on3)C2=O)cc1OC | 161.9 | -2.3 | ? | -2.4 | 76.0* | -4.0 | 4.8
CCOc1ccccc1CN1CCCC(C(=O)c2ccc(OC)c(OC)c2)C1 (stereo not drawn) | i | -0.7 | 92.1 | ? | 54.3* | -7.3 | 4.5
CN(CC(=O)NCCc1ccc(S(N)(=O)=O)cc1)S(=O)(=O)c1cccc2nsnc12 | 263.3 | -6.6 | 109.5 | 0.7 | 80.5* | -1.4 | -9.8
C=CCN1C=C/C(=C\C=C(C#N)C#N)c2ccccc21 | 202.0 | -22.7 | 91.1 | 4.8 | 3.5 | nt | nt
